SR-BI DiI inh: mouse SR-BI HDL lipid transfer inhibition; 320,000 tested, 0.96% active; inhibition, % at 12.5 µM; AID 488896; Q61009; ldlA[mSR-BI] CHO cells, DiI-HDL uptake fluorescence, 3 h;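 active means mean replicate inhibition of at least 70% and a set share of replicates each scoring 70 or more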
ANO1 block: mouse TMEM16A channel inhibition, primary screen. HEK293 TMEM16A/YFP iodide influx fluorescence, ionomycin. normalized B-score (activity score, 25-100; higher = stronger inhibition) at 10 µM. 310,000 tested, 1.2% active. Q8BHY3;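 active means ratio plate-corrected score three or more library SD toward inhibition, starting fluorescence score within five deviations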;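 further: score derived from kinetic fluorescence span divided by baseline fluorescence per well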
DNA FID counter: counter-screen for HCV NS3 helicase inhibitors: DNA intercalator displacement | DNA fluorescent intercalator displacement, fluorescence | inhibition, % at 7.9 µM | 290,000 tested, 0.17% active | AID 1845; in the data active means inhibition above about 37%;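 further: higher means more ethidium bromide displaced from hairpin DNA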
SR-BI DiI-HDL act: SR-BI HDL lipid transfer activation; AID 504775; 320,000 tested, 0.096% active; CHO ldlA[mSR-BI] cells, DiI-HDL uptake fluorescence, 3 h; 100 = double the neutral-control signal; activation, % at 12.5 µM;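 active means mean replicate activation of at least 60% and every replicate at or above 60%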
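System: CHO ldlA[mSR-BI] cells / Medium: HEPES-buffered (25 mM, pH 7.4) F12 plus 0.5% BSA / Probe or stimulus: labelled HDL, 10 µg/mL / Doses: single compound concentration, delivered by pin transfer / Schedule: 3 h, 37 °C / Measured by: DiI fluorescence, bottom read / Measure: cell-associated DiI fluorescence as measure of HDL uptake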
Kir21 inh: inhibitors of mouse Kir2.1 inward-rectifier potassium channel | P35561 | HEK293-Kir2.1, FluxOR thallium flux fluorescence; hits give low values | B-score at 10 µM | 310,000 tested, 0.85% active | AID 1672;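 active means fluorescence ratio B-score at or below minus 3 SD of library scores, with starting-brightness B-score within 2 SD, cut at about -4.2 in these data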;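 further: channel flux triggered by added potassium and thallium sulfate stimulus; B-score of peak minus minimum fluorescence over baseline after thallium stimulus; more negative B-score means stronger Kir2.1 block with less thallium influx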
Target sequence (P35561 whole entry, looked up): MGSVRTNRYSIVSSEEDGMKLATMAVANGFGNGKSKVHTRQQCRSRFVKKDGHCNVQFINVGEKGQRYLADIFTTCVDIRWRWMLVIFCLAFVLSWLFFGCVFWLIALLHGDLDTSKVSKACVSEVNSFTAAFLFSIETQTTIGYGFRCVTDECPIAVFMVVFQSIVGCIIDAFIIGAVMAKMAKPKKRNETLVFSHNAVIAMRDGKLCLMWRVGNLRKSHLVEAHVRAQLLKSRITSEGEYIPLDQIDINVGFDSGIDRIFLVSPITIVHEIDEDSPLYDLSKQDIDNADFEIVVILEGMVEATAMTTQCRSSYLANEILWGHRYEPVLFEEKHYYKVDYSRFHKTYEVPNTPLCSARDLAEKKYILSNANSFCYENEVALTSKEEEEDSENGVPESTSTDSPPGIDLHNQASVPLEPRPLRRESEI
TMEM16A act: mouse TMEM16A channel activation, primary screen. Q8BHY3. HEK293 TMEM16A/YFP-H148Q/I152L, iodide quench fluorescence; hits give low values. B-score at 10 µM. 340,000 tested, 0.3% active;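 active means fluorescence-ratio B-score plate-corrected deviation score at least 3 library SD below zero, with starting fluorescence score within 5 deviations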;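 further: channel opened by trigger with iodide after compound preincubation; score built on the fluorescence ratio of max minus min over baseline; more negative score means more quench and so TMEM16A activation or potentiation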
TMEM16A reconf: re-confirmation of mouse TMEM16A chloride channel inhibitors; shares compounds with ANO1 block; HEK293 TMEM16A/YFP-H148Q, iodide quench fluorescence; ionomycin added to raise cell calcium; inhibition, % at 10 µM; 2,300 tested, 39% active; AID 652189;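 active means mean duplicate percent inhibition, scaled so buffer wells are 0 and the reference blocker 100, over three buffer SD above buffer mean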
TMEM16A Ca cntr: calcium mobilization counter-screen hit for TMEM16A inhibitor series | shares compounds with ANO1 block | TMEM16A/YFP HEK293, Fluo4 calcium mobilization | calcium response (% of ionomycin), % at 10 µM | 2,300 tested, 2% active;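 active means duplicate-averaged calcium signal over 20% of the ionomycin maximum, relative to buffer baseline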;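 further: each well's signal is peak minus trough fluorescence divided by its pre-addition baseline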
Parental YFP cnt: parental YFP-HEK293 iodide quench counter-screen activity. 2,300 tested, under 10 active. ionomycin. AID 652233. YFP ratio F(max-min)/F0 at 10 µM. shares compounds with ANO1 block;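 active means yellow fluorescent protein signal ratio exceeding the buffer control mean by over 5 SD of those controls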;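 further: ratio is mean of duplicate wells from kinetic YFP trace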
ClC-1 inh: blocks the rat ClC-1 voltage-dependent chloride channel | shares compounds with ANO1 block | CHO ClC-1-YFP, iodide influx fluorescence quench; iodide control reads 0, buffer control 100 | ratio percent, % at 10 µM | 2,300 tested, under 10 active | AID 652236;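 active means duplicate-mean ratio percent above the mean of iodide-only control wells, which defines zero, plus 5 of their SD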;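 further: higher percent means stronger block of ClC-1 iodide influx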
Hits are given with their value; - = inactive; . = no result shown. Shown are actives, neighbours in structure and some others; about 3% of the full set was active somewhere.

SMILES | SR-BI DiI inh | ANO1 block | DNA FID counter | SR-BI DiI-HDL act | Kir21 inh | TMEM16A act | TMEM16A reconf | TMEM16A Ca cntr | Parental YFP cnt | ClC-1 inh
COc1ccc(Cl)cc1S(=O)(=O)N1CCN(C(=O)c2n[nH]c(=O)c3ccccc23)CC1 | - | . | . | - | . | - | . | . | . | .
c1ccc2c(c1)OCC(c1csc3ncnc(N4CCCC4)c13)O2 (stereo unspecified) | - | 25 | - | - | - | - | 19.5% | - | - | -
CN(C(=O)c1cnccn1)c1c(N)n(Cc2ccccc2)c(=O)[nH]c1=O | - | - | . | - | - | - | . | . | . | .
O=C(NCC1CCCO1)c1ccccc1NS(=O)(=O)c1ccc(Br)s1 (stereo unspecified) | - | . | . | - | . | - | . | . | . | .
Cc1ccc(C2(C)NC(=O)N(CC(=O)N3CCN(S(=O)(=O)c4ccc(Cl)s4)CC3)C2=O)cc1 (stereo unspecified) | - | - | . | - | - | - | . | . | . | .
O=C(Nn1c(O)c(C=C2N=c3ccccc3=N2)sc1=S)c1cccc(Cl)c1 | - | 25 | - | - | - | - | - | - | - | -
CCOP(=O)(OCC)C(Nc1ccc(C)cc1)c1ccco1 (stereo unspecified) | - | - | - | - | - | - | . | . | . | .
COc1cc(C2c3cc4c(cc3C(OC3OC5COC(c6cccs6)OC5C(O)C3O)C3COC(=O)C23)OCO4)cc(OC)c1O (stereo unspecified) | - | 25 | - | - | - | - | - | - | - | -
Cc1cccc(-n2nc3c(c2NC(=O)C2CC2)CS(=O)(=O)C3)c1C | - | - | - | - | - | - | . | . | . | .
COc1ccc(N2C(=O)C3CCCN3C2c2cccc(OC)c2OC)cc1 (stereo unspecified) | - | 25 | - | - | - | - | - | - | - | -
Oc1[nH]c2ccccc2c1N=Nc1nc(Nc2ccccc2)nc(N2CCOCC2)n1 | . | - | - | . | - | - | . | . | . | .
O=C(C[C@@H]1C/C=C\C[C@H](Cc2ccc(F)cc2)C(=O)OC[C@@H](Cc2c[nH]c3ccccc23)NC1=O)NCCO | - | . | . | - | . | - | . | . | . | .
CCCc1[nH]nc2c1C1(CCOC1C)C(C#N)=C(N)O2 (stereo unspecified) | - | 25 | - | - | - | - | - | - | - | -
CCCCn1c(SCC(=O)c2ccc(O)c(O)c2)nc2ccsc2c1=O | - | 100 | - | - | - | - | 49% | - | - | -
Cc1[nH]c(C(=O)N/N=C/c2ccc(C(=O)O)cc2)c(C)c1C(=O)N/N=C/c1ccc(C(=O)O)cc1 | - | - | - | - | - | - | . | . | . | .
NC(=O)C1(Nc2ccccc2)CCCC1 | - | . | . | - | . | - | . | . | . | .
Cn1c(=O)n(C)c2cc(S(=O)(=O)Nc3cc(Cl)ccc3O)ccc21 | - | - | - | - | - | - | - | - | - | -
CC(CNC(=S)Nc1cc(F)cc(F)c1)CSc1ccc(Cl)cc1 (stereo unspecified) | - | 25 | - | - | - | - | 44% | - | - | -
COc1cc(C(=O)N2CCN(c3ncnc4sc(C)c(C)c34)CC2)cc(OC)c1OC | - | 25 | - | - | - | - | - | - | - | -
Cc1oc(-c2cc(F)ccc2F)nc1CN1CCN(c2ncnc3ccccc23)CC1 | - | 100 | - | - | - | - | 20.0% | - | - | -
Cc1cccc(N2CCN(S(=O)(=O)c3ccc4c(c3)CC(C)N4C(=O)C3CC3)CC2)c1C (stereo unspecified) | - | - | - | - | - | - | . | . | . | .
CN1c2ccccc2C(O)=C(C(=S)Nc2ccc(Cl)cc2)S1(=O)=O | - | 100 | - | - | - | - | 20% | - | - | -
COc1ccc(N=Cc2c(O)ccc3ccccc23)cc1 | - | - | - | - | - | - | - | - | - | -
Cc1cccc(NC(=O)C2=C(O)c3ccccc3N(C)S2(=O)=O)c1 | - | - | - | - | - | - | . | . | . | .
COC(=O)c1ccc(O)c(Sc2cc(C(=O)OC)ccc2O)c1 | - | 100 | - | - | - | - | 19.0% | - | - | -
SMILES | SR-BI DiI inh | ANO1 block | DNA FID counter | SR-BI DiI-HDL act | Kir21 inh | TMEM16A act | TMEM16A reconf | TMEM16A Ca cntr | Parental YFP cnt | ClC-1 inh
Cc1nc(N2CCCCC2)c2c(C)c(C(=O)Nc3ccccc3C(F)(F)F)sc2n1 | - | - | - | - | - | - | . | . | . | .
CC1CN(C(C)C)C(=S)N(c2ccccc2)C1=O (stereo unspecified) | - | . | . | - | . | - | . | . | . | .
CCN(CC)C(=O)c1cc(-c2ccccc2OC)on1 | - | 100 | - | - | - | - | - | - | - | -
CCCCC1CC(C)(C(=O)CSc2nc3ccccc3s2)OC1=O (stereo unspecified) | . | 100 | - | . | - | - | 30% | - | - | -
CC(C)n1ncc2c(C(=O)Nc3ccc(S(C)(=O)=O)cc3)cc(C3CC3)nc21 | - | . | . | - | . | - | . | . | . | .
O=C(NCCc1ccccc1)C1=CCN(S(=O)(=O)c2ccccc2)CC1 | - | - | - | - | - | - | . | . | . | .
Cn1nccc1C(=O)NC1CCCc2c1cnn2-c1ccc(C(C)(C)C)cc1 (stereo unspecified) | - | 25 | - | - | - | - | 27.5% | - | - | -
O=C(c1ccco1)N1CCN(S(=O)(=O)c2ccc3[nH]c(=O)oc3c2)CC1 | - | - | - | - | - | - | . | . | . | .
CCN(CC)S(=O)(=O)c1ccc2oc(C(=O)NCCCN3CCOCC3)c(C)c2c1 | - | - | - | - | - | - | . | . | . | .
CC(=O)c1ccc(N2CCN(S(=O)(=O)c3ccc4c(c3)CC(C)N4C(C)=O)CC2)cc1 (stereo unspecified) | - | 25 | - | - | - | - | 26% | - | - | -
C[C@H](NS(=O)(=O)c1c(Cl)cccc1Cl)C(=O)NNC(=O)COc1ccccc1F | - | . | . | - | . | - | . | . | . | .
CC(C)C[C@H](NC(=O)c1[nH]cnc1C(=O)Nc1ccc(CNC(=O)OC(C)(C)C)cc1)C(=O)OCc1ccccc1 | - | - | . | - | - | - | . | . | . | .
Cc1ccc(SCC(=O)c2cc(C)c(O)c(C)c2)cc1 | . | - | - | . | - | - | . | . | . | .
CCN(CC)CCNCc1cc(Cl)c(OCC(=O)Nc2ccccc2)c(OC)c1 | - | - | - | - | - | - | . | . | . | .
Cc1ccc(Nc2nc(COC(=O)C3CC3)cs2)cc1 | - | 100 | - | - | - | - | 21% | - | - | -
CCOc1ccc(NC(=O)C2CCC(C)(C(=O)O)C2(C)C)cc1 (stereo unspecified) | - | 25 | - | - | - | - | - | - | - | -
CCN1CCN(C(c2cc3cccc(C)c3[nH]c2=O)c2nnnn2Cc2ccccc2)CC1 (stereo unspecified) | - | 25 | - | - | - | - | - | - | - | -
Cc1ccc(-n2c(SCC(=O)N3Cc4ccccc4CC3C(=O)O)nnc2-c2cccnc2)c(C)c1 (stereo unspecified) | - | - | - | - | - | - | . | . | . | .

Source: PubChem
